# Source: ChEMBL document CHEMBL1142516, “Design, synthesis, and structure-affinity relationships of novel series of sialosides as CD22-specific inhibitors” (J Med Chem, 2008)
# Columns and labels:
# B-cell receptor CD22 = target: T1, B-cell receptor CD22 (Homo sapiens, UniProt P20273); test: Binding affinity to biotinylated human CD22-human IgG1 chimeric protein expressed in mouse J558LST6 cells by flow cytometry; type: cell-based
# T1 sequence (P20273 whole entry): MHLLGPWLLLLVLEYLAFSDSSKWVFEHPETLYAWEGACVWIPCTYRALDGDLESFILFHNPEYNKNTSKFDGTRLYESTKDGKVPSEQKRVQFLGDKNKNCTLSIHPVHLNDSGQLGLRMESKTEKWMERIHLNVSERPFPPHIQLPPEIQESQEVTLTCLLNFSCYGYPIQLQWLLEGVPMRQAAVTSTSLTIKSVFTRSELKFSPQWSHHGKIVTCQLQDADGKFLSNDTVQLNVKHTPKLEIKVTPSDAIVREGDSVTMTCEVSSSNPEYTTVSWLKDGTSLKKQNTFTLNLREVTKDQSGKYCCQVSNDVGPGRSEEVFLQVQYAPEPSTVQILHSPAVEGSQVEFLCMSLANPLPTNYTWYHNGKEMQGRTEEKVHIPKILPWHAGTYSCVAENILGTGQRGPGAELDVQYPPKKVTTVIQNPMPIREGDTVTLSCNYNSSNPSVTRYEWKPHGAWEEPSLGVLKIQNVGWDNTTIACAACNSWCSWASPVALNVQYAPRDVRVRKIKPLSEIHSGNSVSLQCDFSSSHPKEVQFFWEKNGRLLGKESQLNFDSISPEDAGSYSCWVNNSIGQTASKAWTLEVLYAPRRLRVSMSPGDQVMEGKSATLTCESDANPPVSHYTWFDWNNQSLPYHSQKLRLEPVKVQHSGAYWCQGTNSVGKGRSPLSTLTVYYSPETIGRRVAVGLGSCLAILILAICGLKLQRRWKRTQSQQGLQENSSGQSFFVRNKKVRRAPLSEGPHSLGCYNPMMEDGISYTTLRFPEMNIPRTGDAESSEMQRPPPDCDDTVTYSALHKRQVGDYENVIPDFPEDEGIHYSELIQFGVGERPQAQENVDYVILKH
# How it was run: (§1)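 IC50 from inhibition of CD22-Fc binding to alpha2,6-sialic acid on ST6GalI-transfected J558L mouse myeloma cells (J558LST6), incubated with CD22-Fc plus varied sialoside concentrations. Detection with Alexa Fluor 647-streptavidin, 30 min on ice, then flow cytometry. % binding = (A−B)/(C−B)×100 using MFI: A, sialoside sample; B, parent J558L; C, untreated J558LST6. IC50 taken as 50% binding inhibition; means of ≥3 independent determinations.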
# [1] = Binding affinity to biotinylated mouse CD22-human IgG1 chimeric protein expressed in mouse J558LST6 cells by flow cytometry; type: cell-based; how it was run: as §1
SMILES,IC50 (B-cell receptor CD22) [µM],IC50 [1] [µM]
COc1ccc(O[C@@H]2O[C@H](CO[C@]3(C(=O)O)C[C@H](O)[C@@H](NC(=O)CO)[C@H]([C@H](O)[C@H](O)CNCc4ccc(-c5ccccc5O)cc4)O3)[C@H](O)[C@H](O)[C@H]2O)cc1,0.23,12.5
COc1ccc(O[C@@H]2O[C@H](CO[C@]3(C(=O)O)C[C@H](O)[C@@H](NC(=O)CO)[C@H]([C@H](O)[C@H](O)CNCc4ccc(-c5ccc(O)cc5)cc4)O3)[C@H](O)[C@H](O)[C@H]2O)cc1,0.24,6.43
COc1ccc(O[C@@H]2O[C@H](CO[C@]3(C(=O)O)C[C@H](O)[C@@H](NC(=O)CO)[C@H]([C@H](O)[C@H](O)CNC(=O)c4ccc5ccccc5c4)O3)[C@H](O)[C@H](O)[C@H]2O)cc1,2.6,90
COc1ccc(O[C@@H]2O[C@H](CO[C@]3(C(=O)O)C[C@H](O)[C@@H](NC(=O)CO)[C@H]([C@H](O)[C@H](O)CNC(=O)c4ccccc4O)O3)[C@H](O)[C@H](O)[C@H]2O)cc1,193,138
COc1ccc(O[C@@H]2O[C@H](CO[C@]3(C(=O)O)C[C@H](O)[C@@H](NC(=O)CO)[C@H]([C@H](O)[C@H](O)CNC(=O)C4CCCCC4)O3)[C@H](O)[C@H](O)[C@H]2O)cc1,16,65.3
COc1ccc(O[C@@H]2O[C@H](CO[C@]3(C(=O)O)C[C@H](O)[C@@H](NC(=O)CO)[C@H]([C@H](O)[C@H](O)CNC(=O)Cc4ccc(-c5ccc(O)cc5)cc4)O3)[C@H](O)[C@H](O)[C@H]2O)cc1,0.9,1.7
COc1ccc(O[C@@H]2O[C@H](CO[C@]3(C(=O)O)C[C@H](O)[C@@H](NC(=O)CO)[C@H]([C@H](O)[C@H](O)CNCC4CCCCC4)O3)[C@H](O)[C@H](O)[C@H]2O)cc1,37.7,9.5
COc1ccc(O[C@@H]2O[C@H](CO[C@]3(C(=O)O)C[C@H](O)[C@@H](NC(=O)CO)[C@H]([C@H](O)[C@H](O)CNC(=O)c4cc(Cl)ccc4O)O3)[C@H](O)[C@H](O)[C@H]2O)cc1,116,161
C[Si](C)(C)CCO[C@@H]1O[C@H](CO[C@]2(C(=O)O)C[C@H](O)[C@@H](NC(=O)CO)[C@H]([C@H](O)[C@H](O)CO)O2)[C@H](O)[C@H](O)[C@H]1O,550,833
COc1ccc(O[C@@H]2O[C@H](CO[C@]3(C(=O)O)C[C@H](O)[C@@H](NC(=O)CO)[C@H]([C@H](O)[C@H](O)CNC(=O)CCCc4ccc5ccc6cccc7ccc4c5c67)O3)[C@H](O)[C@H](O)[C@H]2O)cc1,21.1,66.8
COc1ccc(O[C@@H]2O[C@H](CO[C@]3(C(=O)O)C[C@H](O)[C@@H](NC(=O)CO)[C@H]([C@H](O)[C@H](O)CNCc4ccc(-c5ccccc5)cc4)O3)[C@H](O)[C@H](O)[C@H]2O)cc1,0.47,16.3
COc1ccc(O[C@@H]2O[C@H](CO[C@]3(C(=O)O)C[C@H](O)[C@@H](NC(=O)CO)[C@H]([C@H](O)[C@H](O)CNCCc4ccc(-c5ccccc5)cc4)O3)[C@H](O)[C@H](O)[C@H]2O)cc1,5.48,11.2
COc1ccc(O[C@@H]2O[C@H](CO[C@]3(C(=O)O)C[C@H](O)[C@@H](NC(=O)CO)[C@H]([C@H](O)[C@H](O)CNCc4ccc(-c5ccc(OC)cc5)cc4)O3)[C@H](O)[C@H](O)[C@H]2O)cc1,1.76,30
COc1ccc(O[C@@H]2O[C@H](CO[C@]3(C(=O)O)C[C@H](O)[C@@H](NC(=O)CO)[C@H]([C@H](O)[C@H](O)CNC(=O)Cc4ccc(-c5ccccc5)cc4)O3)[C@H](O)[C@H](O)[C@H]2O)cc1,3.7,6.2
COc1ccc(O[C@@H]2O[C@H](CO[C@]3(C(=O)O)C[C@H](O)[C@@H](NC(=O)CO)[C@H]([C@H](O)[C@H](O)CNC(=O)c4cccnc4)O3)[C@H](O)[C@H](O)[C@H]2O)cc1,132,32.2
COc1ccc(O[C@@H]2O[C@H](CO[C@]3(C(=O)O)C[C@H](O)[C@@H](NC(=O)CO)[C@H]([C@H](O)[C@H](O)CNCc4ccc(-c5cccc(C(=O)O)c5)cc4)O3)[C@H](O)[C@H](O)[C@H]2O)cc1,7.48,32.7

SMILES,IC50 (B-cell receptor CD22) [µM],IC50 [1] [µM]
COc1ccc(O[C@@H]2O[C@H](CO[C@]3(C(=O)O)C[C@H](O)[C@@H](NC(=O)CO)[C@H]([C@H](O)[C@H](O)CNC(=O)CCc4ccccc4)O3)[C@H](O)[C@H](O)[C@H]2O)cc1,10.4,168
COc1ccc(O[C@@H]2O[C@H](CO[C@]3(C(=O)O)C[C@H](O)[C@@H](NC(=O)CO)[C@H]([C@H](O)[C@H](O)CNC(=O)c4ccc(-c5ccccc5)cc4)O3)[C@H](O)[C@H](O)[C@H]2O)cc1,1.1,52.9
COc1ccc(O[C@@H]2O[C@H](CO[C@]3(C(=O)O)C[C@H](O)[C@@H](NC(=O)CO)[C@H]([C@H](O)[C@H](O)CNC(=O)Cc4ccc(-c5cccc(O)c5)cc4)O3)[C@H](O)[C@H](O)[C@H]2O)cc1,4.3,2.9
COc1ccc(O[C@@H]2O[C@H](CO[C@]3(C(=O)O)C[C@H](O)[C@@H](NC(=O)CO)[C@H]([C@H](O)[C@H](O)CNCc4ccc(-c5ccc(C(=O)O)cc5)cc4)O3)[C@H](O)[C@H](O)[C@H]2O)cc1,43,10
COc1ccc(O[C@@H]2O[C@H](CO[C@]3(C(=O)O)C[C@H](O)[C@@H](NC(=O)CO)[C@H]([C@H](O)[C@H](O)CNCc4cc(OC)cc(OC)c4)O3)[C@H](O)[C@H](O)[C@H]2O)cc1,24.8,77.5
COc1ccc(O[C@@H]2O[C@H](CO[C@]3(C(=O)O)C[C@H](O)[C@@H](NC(=O)CO)[C@H]([C@H](O)[C@H](O)CO)O3)[C@H](O)[C@H](O)[C@H]2O)cc1,148,497
CCCCCC(=O)NC[C@@H](O)[C@@H](O)[C@@H]1O[C@@](OC[C@H]2O[C@@H](Oc3ccc(OC)cc3)[C@H](O)[C@@H](O)[C@H]2O)(C(=O)O)C[C@H](O)[C@H]1NC(=O)CO,40.9,88.5
COc1ccc(O[C@@H]2O[C@H](CO[C@]3(C(=O)O)C[C@H](O)[C@@H](NC(=O)CO)[C@H]([C@H](O)[C@H](O)CNC(=O)c4ccc(-c5cccc(C(=O)O)c5)cc4)O3)[C@H](O)[C@H](O)[C@H]2O)cc1,7.13,16.6
COc1ccc(O[C@@H]2O[C@H](CO[C@]3(C(=O)O)C[C@H](O)[C@@H](NC(=O)CO)[C@H]([C@H](O)[C@H](O)CNCc4ccc(-c5ccc(C(F)(F)F)cc5)cc4)O3)[C@H](O)[C@H](O)[C@H]2O)cc1,45,48
COc1ccc(O[C@@H]2O[C@H](CO[C@]3(C(=O)O)C[C@H](O)[C@@H](NC(=O)CO)[C@H]([C@H](O)[C@H](O)CNC(=O)c4ccc(-c5ccc(O)cc5)cc4)O3)[C@H](O)[C@H](O)[C@H]2O)cc1,0.4,8.63
COc1ccc(O[C@@H]2O[C@H](CO[C@]3(C(=O)O)C[C@H](O)[C@@H](NC(=O)CO)[C@H]([C@H](O)[C@H](O)CNC(=O)c4ccc(-c5ccc(C(=O)O)cc5)cc4)O3)[C@H](O)[C@H](O)[C@H]2O)cc1,73.3,23.4
COc1ccc(O[C@@H]2O[C@H](CO[C@]3(C(=O)O)C[C@H](O)[C@@H](NC(=O)CO)[C@H]([C@H](O)[C@H](O)CNC(=O)CCc4ccc(O)cc4)O3)[C@H](O)[C@H](O)[C@H]2O)cc1,7.65,139
COc1ccc(O[C@@H]2O[C@H](CO[C@]3(C(=O)O)C[C@H](O)[C@@H](NC(=O)CO)[C@H]([C@H](O)[C@H](O)CNCc4ccccc4)O3)[C@H](O)[C@H](O)[C@H]2O)cc1,123,25.7
COc1ccc(O[C@@H]2O[C@H](CO[C@]3(C(=O)O)C[C@H](O)[C@@H](NC(=O)CO)[C@H]([C@H](O)[C@H](O)CN)O3)[C@H](O)[C@H](O)[C@H]2O)cc1,85,93.1
COc1ccc(O[C@@H]2O[C@H](CO[C@]3(C(=O)O)C[C@H](O)[C@@H](NC(=O)CO)[C@H]([C@H](O)[C@H](O)CNCc4ccc(-c5cccc(O)c5)cc4)O3)[C@H](O)[C@H](O)[C@H]2O)cc1,1.73,16.5
COc1ccc(O[C@@H]2O[C@H](CO[C@]3(C(=O)O)C[C@H](O)[C@@H](NC(=O)CO)[C@H]([C@H](O)[C@H](O)CNC(=O)Cc4ccc5ccccc5c4)O3)[C@H](O)[C@H](O)[C@H]2O)cc1,1,24.7
